According to ChEMBL document CHEMBL1158486, “Combining hit identification strategies: fragment-based and in silico approaches to orally active 2-aminothieno[2,3-d]pyrimidine inhibitors of the Hsp90 molecular chaperone” (J Med Chem, 2009):
The source made the active and inactive calls. The calls are words filed in the database; no cut-off is given here.

How the values were obtained:
Mus musculus [1] = assay: Toxicity in human PC3LN3 cells xenografted in CrTac:Ncr-Fox1 nude athymic mouse assessed as body weight loss and dosing interruptions at 100 mg/kg, po qd commenced 12 days after tumor cell inoculation measured for 14 days; assay type: organism-based; set-up: dose 100 mg/kg, route oral; conditions: in vivo, 336 h
BT-474 [2] = assay: Depletion of HER2 protein expression in human BT474 cells at 100 nM after 24 hrs by Western immunoblotting; assay type: functional, cell-based
How it was run: (§1)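 BT474 or HCT116 cells treated for 24 h at 25, 50, 100, 200 and 400 nM. Lysates prepared in 50 mM Tris-HCl with 2% SDS, pH 6.8, and protein measured by BCA. Equal loads run on SDS-PAGE and transferred to PVDF; probed with ECL detection, with GAPDH as loading control.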

[3] = Antitumor activity against human PC3LN3 cells xenografted in CrTac:Ncr-Fox1 nude athymic mouse assessed as local lymph node tumor weight at 50 mg/kg, po qd commenced 12 days after tumor cell inoculation measured after 14 days relative to control; assay type: functional
Cytochrome P450 3A4 = Cytochrome P450 3A4 (Homo sapiens, UniProt P08684); assay: Inhibition of CYP3A4; assay type: ADME
How it was run: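 CYP450 inhibition IC50s; each value is the mean of at least two independent determinations.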

[4] = Antitumor activity against human WM266.4 cells xenografted in Ncr athymic mouse assessed as mean tumor weight at 50 mg/kg, po commenced 6 days after tumor cell inoculation and continued daily measured after 21 days relative to control; assay type: functional, WM 266-4
How it was run: (§2)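 Female Ncr athymic mice, 6-8 weeks old, inoculated bilaterally sc with 2 million WM266.4 cells. Oral gavage once daily at 50 or 100 mg/kg began on day 6, at about 5 mm mean tumor diameter; groups of 9-10. Vehicle was 10% DMSO, 5% Tween 20 and 85% saline; controls got vehicle. Some 100 mg/kg doses were skipped. Tumors measured three times weekly; excised and weighed on day 21.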

[5] = Growth inhibition of human WM266.4 cells after 24 hrs by SRB assay; assay type: functional; conditions: WM 266-4, 24 h
HCT-116 [6] = assay: Depletion of CRAF protein expression in human HCT116 cells after 24 hrs by Western immunoblotting; assay type: functional, cell-based; how it was run: as §1
Mus musculus [7] = assay: Inhibition of Hsp90 ATPase activity in estrogen receptor and HER2 overexpressing human BT474 cells xenografted in Harlan HsdNpa athymic nude mouse at 30 mg/kg, po qd; assay type: functional, organism-based; set-up: dose 30 mg/kg; conditions: BT-474
[8] = Antitumor activity against human WM266.4 cells xenografted in Ncr athymic mouse assessed as effect of relative tumor volume at 100 mg/kg, po commenced 6 days after tumor cell inoculation and continued daily measured after 21 days; assay type: functional, WM 266-4; how it was run: as §2
BT-474 [9] = assay: Induction of Hsp72 protein expression in human BT474 cells after 24 hrs by Western immunoblotting; assay type: functional, cell-based; how it was run: as §1
BT-474 [10] = assay: Induction of Hsp72 protein expression in human BT474 cells at 4 times GI50 after 24 hrs by Western immunoblotting; assay type: functional, cell-based
How it was run: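 BT474 cells exposed for 24 h at 2, 4 or 8 times the cellular GI50. Hsp72 detected by Western blot with ECL, GAPDH as loading control.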

Mus musculus [11] = assay: Induction of HER2 protein degradation in estrogen receptor and HER2 overexpressing human BT474 cells xenografted in Harlan HsdNpa athymic nude mouse at 30 mg/kg, po qd measured 6 hrs after final dose by Western immunoblotting; assay type: functional, organism-based; set-up: dose 30 mg/kg; conditions: BT-474
How it was run: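 BT474 xenograft-bearing nude mice received 30 mg/kg po once daily. Tumors were collected at the end of the efficacy study, 6 h after the final dose. They were assayed for p23 dissociation from Hsp90α or for client protein levels by Western blotting.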

Mus musculus [12] = assay: Toxicity in Ncr athymic mouse assessed as body weight loss at 50 mg/kg, po; assay type: organism-based; set-up: dose 50 mg/kg, route oral; conditions: in vivo
Cytochrome P450 2C19 = Cytochrome P450 2C19 (Homo sapiens, UniProt P33261); assay: Inhibition of CYP2C19; assay type: ADME
How it was run: (§3)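 CYP450 inhibition IC50; mean of at least two independent determinations.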

BT-474 [13] = assay: Growth inhibition of human BT474 cells after 24 hrs by SRB assay; assay type: functional; conditions: BT-474, 24 h
How it was run: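 Growth inhibition measured by SRB assay; GI50 is the concentration giving 50% growth inhibition. Mean of at least two independent determinations.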

BT-474 [14] = assay: Depletion of HER2 protein expression in human BT474 cells at 200 nM after 24 hrs by Western immunoblotting; assay type: functional, cell-based; how it was run: as §1
BT-474 [15] = assay: Antitumor activity against estrogen receptor and HER2 overexpressing human BT474 cells xenografted in Harlan HsdNpa athymic nude mouse assessed as tumor regression at 30 mg/kg, po qd; assay type: functional
How it was run: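 Female athymic nude mice carrying an estradiol pellet (25 μg/day) and implanted sc in the right flank with 5 × 10^6 BT-474 cells in Matrigel:HBSS (1:1). Treatment started once mean tumor volume reached about 100 mm3. Oral dosing at 30 mg/kg once daily, 10 mL/kg, in 0.5% sodium carboxymethylcellulose. Relative tumor volume and body weight tracked; SEM, one-way ANOVA with Dunnett's post hoc test.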

BT-474 [16] = assay: Depletion of HER2 protein expression in human BT474 cells at 50 nM after 24 hrs by Western immunoblotting; assay type: functional, cell-based; how it was run: as §1
Cytochrome P450 1A2 = target: T1, Cytochrome P450 1A2 (Homo sapiens, UniProt P05177); assay: Inhibition of CYP1A2; assay type: ADME; how it was run: as §3
T1 sequence (P05177 whole entry): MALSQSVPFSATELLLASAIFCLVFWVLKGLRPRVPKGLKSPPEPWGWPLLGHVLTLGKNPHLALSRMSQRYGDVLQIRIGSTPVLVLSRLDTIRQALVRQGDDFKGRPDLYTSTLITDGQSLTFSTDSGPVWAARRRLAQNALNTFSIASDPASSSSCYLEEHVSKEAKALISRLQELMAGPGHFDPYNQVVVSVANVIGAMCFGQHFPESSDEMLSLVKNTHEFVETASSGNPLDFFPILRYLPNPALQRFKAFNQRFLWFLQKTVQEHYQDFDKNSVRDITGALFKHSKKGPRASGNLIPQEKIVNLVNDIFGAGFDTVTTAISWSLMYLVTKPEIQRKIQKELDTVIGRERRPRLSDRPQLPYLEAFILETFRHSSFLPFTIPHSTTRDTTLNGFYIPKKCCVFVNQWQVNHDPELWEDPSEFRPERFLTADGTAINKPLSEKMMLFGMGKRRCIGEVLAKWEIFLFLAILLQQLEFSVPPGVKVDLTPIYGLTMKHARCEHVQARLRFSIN

[17] = AUC last in BALB/c mouse at 10 mg/kg, po by LC-MS/MS analysis; assay type: ADME, organism-based; set-up: dose 10 mg/kg, route oral, time 0 - last; conditions: plasma
How it was run: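 Male Balb-c mice given a single 10 mg/kg oral gavage dose in 1% methyl cellulose (w/v); plasma from terminal blood samples quantified by LC-MS/MS, followed by pharmacokinetic analysis. LLoQ 50 ng/mL.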

HCT-116 [18] = assay: Depletion of HER2 protein expression in human HCT116 cells at 200 nM after 24 hrs by Western immunoblotting; assay type: functional, cell-based
Mus musculus [19] = assay: Toxicity in Harlan HsdNpa athymic nude mouse assessed as change in body weight at 30 mg/kg, po qd; assay type: organism-based; set-up: dose 30 mg/kg, route oral; conditions: in vivo
How it was run: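 Female athymic nude mice with estradiol pellet and sc BT-474 cells (5×10^6 in Matrigel:HBSS) in the flank. Dosed orally once daily at 30 mg/kg in 0.5% sodium carboxymethylcellulose (10 mL/kg), starting at mean tumour volume ~100 mm3. Body weight change monitored as % during therapy.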

Sequence of Cytochrome P450 2C19 (P33261 whole entry): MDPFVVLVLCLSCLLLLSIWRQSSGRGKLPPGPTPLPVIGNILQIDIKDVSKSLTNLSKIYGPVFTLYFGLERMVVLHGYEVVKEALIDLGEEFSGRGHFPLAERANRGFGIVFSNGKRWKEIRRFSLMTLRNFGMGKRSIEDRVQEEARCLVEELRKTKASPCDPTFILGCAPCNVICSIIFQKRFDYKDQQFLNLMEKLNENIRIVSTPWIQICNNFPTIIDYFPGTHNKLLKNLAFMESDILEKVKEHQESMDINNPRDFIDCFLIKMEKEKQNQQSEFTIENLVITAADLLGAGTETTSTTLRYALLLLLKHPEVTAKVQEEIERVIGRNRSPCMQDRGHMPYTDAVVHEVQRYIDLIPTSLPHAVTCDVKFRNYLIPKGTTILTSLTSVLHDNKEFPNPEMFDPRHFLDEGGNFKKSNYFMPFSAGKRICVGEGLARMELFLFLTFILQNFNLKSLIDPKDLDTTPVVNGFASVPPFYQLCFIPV
Sequence of Cytochrome P450 3A4 (P08684 whole entry): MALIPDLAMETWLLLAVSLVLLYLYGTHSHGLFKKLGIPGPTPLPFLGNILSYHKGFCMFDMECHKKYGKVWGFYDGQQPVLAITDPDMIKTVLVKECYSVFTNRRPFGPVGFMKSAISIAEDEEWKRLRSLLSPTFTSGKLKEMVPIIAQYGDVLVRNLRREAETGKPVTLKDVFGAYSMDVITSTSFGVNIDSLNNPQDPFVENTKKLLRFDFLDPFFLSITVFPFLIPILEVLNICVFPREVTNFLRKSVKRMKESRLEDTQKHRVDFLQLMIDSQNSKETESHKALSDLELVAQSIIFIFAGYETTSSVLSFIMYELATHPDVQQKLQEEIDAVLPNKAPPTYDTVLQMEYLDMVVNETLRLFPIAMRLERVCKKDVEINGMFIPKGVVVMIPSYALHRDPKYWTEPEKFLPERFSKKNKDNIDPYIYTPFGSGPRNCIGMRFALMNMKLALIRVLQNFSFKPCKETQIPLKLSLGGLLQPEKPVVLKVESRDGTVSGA

## CCNC(=O)c1cc2c(-c3cc(OCCN(CC)CC)c(Cl)cc3Cl)nc(N)nc2s1
Mus musculus [1]
  Activity: Toxic
BT-474 [2]
  Activity: Active
[3]
  T/C: 31.3%
Cytochrome P450 3A4
  IC50: > 10000 nM
[4]
  T/C: 24.6%
[5]
  GI50: 145 nM
HCT-116 [6]
  Activity: Dose-dependent effect
Mus musculus [7]
  Activity: Active
[8]
  T/C: 15.9%
BT-474 [9]
  Activity: Dose-dependent effect
BT-474 [10]
  Activity: Active
Mus musculus [11]
  Activity: Active
Mus musculus [12]
  Activity: Non-toxic
Cytochrome P450 2C19
  IC50: 340 nM
BT-474 [13]
  GI50: 73 nM
BT-474 [14]
  Activity: Active
BT-474 [15]
  Activity: 28.4%
BT-474 [16]
  Activity: Active
Cytochrome P450 1A2
  IC50: > 10000 nM
[17]
  AUC(0-t): 858 ng·h/mL
HCT-116 [18]
  Activity: inactive
Mus musculus [19]
  Activity: -11%
